Reference: ChEMBL document CHEMBL1122515, “Structure-activity relationship of the ficin hydrolysis of phenyl hippurates. Comparison with papain, actinidin, and bromelain” (J Med Chem, 1984)

Tests used:
[1] = Michaelis constant (Km), determined by Ficin hydrolysis at pH 6, 25 degrees Centigrade; format: ADME; conditions: buffer
Method in brief: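 Ficin stock suspension diluted in 0.03 M NaCl-0.01 M EDTA buffer pH 6, activated ~2 h by saturation with 4-thiocresol, then diluted again in the same buffer. Ester hydrolysis followed spectrophotometrically at 25 °C, pH 6, in 3.3% acetonitrile-buffer. Initial rates taken at ≥8 substrate concentrations per ester. Km from least-squares fit of a Lineweaver-Burk plot.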

[2] = The compound was tested and optimum wavelength (λmax) was evaluated
[3] = The compound was tested and spectral absorbance change (Δε) was evaluated
[4] = The compound was tested for optimum wavelength (λmax)

Log 1/Km [1]	SMILES	also measured
5.14	CC(C)(C)c1cccc(OC(=O)CNC(=O)c2ccccc2)c1	–
3.82	COc1ccc(OC(=O)CNC(=O)c2ccccc2)cc1	–
4.69	O=C(CNC(=O)c1ccccc1)Oc1cc([N+](=O)[O-])cc([N+](=O)[O-])c1	–
3.74	CC(=O)Nc1cccc(OC(=O)CNC(=O)c2ccccc2)c1	–
4.36	O=C(CNC(=O)c1ccccc1)Oc1cccc([N+](=O)[O-])c1	–
4.52	COc1cc(OC)cc(OC(=O)CNC(=O)c2ccccc2)c1	–
3.91	O=C(CNC(=O)c1ccccc1)Oc1ccc(Cl)cc1	–
3.81	O=C(CNC(=O)c1ccccc1)Oc1cccc(F)c1	–
4.17	NC(=O)c1ccc(OC(=O)CNC(=O)c2ccccc2)cc1	–
4.27	N#Cc1ccc(OC(=O)CNC(=O)c2ccccc2)cc1	–
4.98	O=C(CNC(=O)c1ccccc1)Oc1cc(Cl)cc(Cl)c1	–
4.09	COc1cccc(OC(=O)CNC(=O)c2ccccc2)c1	λmax [2]: 280 nm; Δε [3]: 886 M⁻¹ cm⁻¹
3.99	NC(=O)c1cccc(OC(=O)CNC(=O)c2ccccc2)c1	–
4.3	CC(=O)c1ccc(OC(=O)CNC(=O)c2ccccc2)cc1	–
3.72	Nc1cccc(OC(=O)CNC(=O)c2ccccc2)c1	–
4.13	O=C(CNC(=O)c1ccccc1)Oc1ccc(Br)cc1	λmax [4]: 280 nm; Δε [3]: 1090 M⁻¹ cm⁻¹
4.15	N#Cc1cccc(OC(=O)CNC(=O)c2ccccc2)c1	–
4.85	O=C(CNC(=O)c1ccccc1)Oc1cccc(C(F)(F)F)c1	–
3.82	Cc1ccc(OC(=O)CNC(=O)c2ccccc2)cc1	–
4.79	CCc1cc(C)cc(OC(=O)CNC(=O)c2ccccc2)c1	–
4.75	O=C(CNC(=O)c1ccccc1)Oc1cccc(Br)c1	–
4.33	CC(C)c1ccc(OC(=O)CNC(=O)c2ccccc2)cc1	λmax [2]: 275 nm; Δε [3]: 1300 M⁻¹ cm⁻¹
4.54	Cc1cc(C)cc(OC(=O)CNC(=O)c2ccccc2)c1	–
4.11	CC(=O)c1cccc(OC(=O)CNC(=O)c2ccccc2)c1	λmax [2]: 310 nm; Δε [3]: 1860 M⁻¹ cm⁻¹
4.17	Cc1cccc(OC(=O)CNC(=O)c2ccccc2)c1	–
4.64	O=C(CNC(=O)c1ccccc1)Oc1cccc(I)c1	–
3.53	O=C(CNC(=O)c1ccccc1)Oc1ccc(F)cc1	–
4.43	O=C(CNC(=O)c1ccccc1)Oc1cccc(Cl)c1	–
3.9	O=C(CNC(=O)c1ccccc1)Oc1ccccc1	–
4.5	O=C(CNC(=O)c1ccccc1)Oc1ccc([N+](=O)[O-])cc1	–
